Reference: ChEMBL document CHEMBL3785023, “Development and Pharmacological Characterization of Selective Blockers of 2-Arachidonoyl Glycerol Degradation with Efficacy in Rodent Models of Multiple Sclerosis and Pain” (J Med Chem, 2016)
Activity calls are given as the source filed them. The rule behind the calls is not given here.

Key:
Heart [1] = assay: Cardiotoxicity in Langendorff-perfused Sprague-Dawley rat heart assessed as heart rate at 1 uM by ECG analysis (reference value: 252.78 +/- 9.28 bpm); assay type: toxicity, tissue-based
Heart [2] = assay: Cardiotoxicity in Langendorff-perfused Sprague-Dawley rat heart assessed as time duration of cardiac cycle length at 0.001 uM by ECG analysis (reference value: 238.38 +/- 9.23 milliseconds); assay type: toxicity, tissue-based
Heart [3] = assay: Cardiotoxicity in Langendorff-perfused Sprague-Dawley rat heart assessed as time duration of cardiac cycle length at 0.1 uM by ECG analysis (reference value: 238.38 +/- 9.23 milliseconds); assay type: toxicity, tissue-based
Heart [4] = assay: Cardiotoxicity in Langendorff-perfused Sprague-Dawley rat heart assessed as intraventricular conduction time at 0.1 uM by ECG analysis (reference value: 14.26 +/- 0.71 milliseconds); assay type: toxicity, tissue-based, Cardiac ventricle
Monoglyceride lipase = target: T1, Monoglyceride lipase (Rattus norvegicus, UniProt Q8R431); assay: Inhibition of rat MAGL
T1 sequence (Q8R431 whole entry): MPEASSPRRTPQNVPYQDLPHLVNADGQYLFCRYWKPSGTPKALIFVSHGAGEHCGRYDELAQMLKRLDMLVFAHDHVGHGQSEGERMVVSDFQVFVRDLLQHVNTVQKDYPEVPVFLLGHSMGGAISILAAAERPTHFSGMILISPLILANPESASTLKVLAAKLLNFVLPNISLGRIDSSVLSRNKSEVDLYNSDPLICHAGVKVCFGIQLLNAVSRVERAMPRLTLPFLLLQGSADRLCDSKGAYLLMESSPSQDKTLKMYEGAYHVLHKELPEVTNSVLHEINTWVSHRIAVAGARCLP

Mus musculus [5] = assay: Toxicity in CD-1 mouse assessed as 2-AG level in pawskin at 0.3 mg/kg, ip by LC-MS analysis (reference value: 6.1 +/- 0.3 pmol/g); assay type: organism-based; details: in vivo
Method in brief: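 Male CD-1 mice received 0.3 mg/kg i.p. in 0.5% DMSO/saline, with formalin (1.25%, 30 µL) injected into the dorsal hind paw. Paw skin or spinal cord was taken at 5 min post-dose. Tissue was homogenized in CHCl3/MeOH/50 mM Tris-HCl (2:1:1) containing d5-2-AG, extracted with chloroform and analysed by LC-MS. n = 4; ANOVA with Bonferroni test.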

Mus musculus [6] = assay: Reduction of disease index score in myelin oligodendrocyte glycoprotein (35 to 55)-induced C57BL/6J mouse experimental autoimmune encephalomyelitis model of multiple sclerosis at 3 mg/kg, ip dosed on day 6 postimmunization up to 21 day postimmunization measured from day 8 postimmunization; assay type: functional, organism-based
Method in brief: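 Female C57BL/6J mice immunized with MOG35-55 were randomly assigned to groups. They received 3 mg/kg i.p. daily from 6 days post-immunization up to 21±1 d.p.i. AM251 or AM630, 1 mg/kg i.p., was given 10 min before each dose for 14 days. Clinical score was recorded daily and as cumulative score, reported as mean ± SEM. Group sizes were 4–9 mice.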

[7] = Selectivity ratio of IC50 for human recombinant C-terminal His-tagged FAAH expressed in sf21 cells to IC50 for recombinant C-terminal His6-tagged human MAGL expressed in Escherichia coli
Method in brief: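 Ratio of IC50 values from two radiometric assays, each read by scintillation counting of the aqueous phase after CHCl3/MeOH 1:1 extraction. MGL assay: 10,000xg cytosolic fraction of human recombinant MGL (0.05 µg/sample), 50 mM Tris-HCl pH 7.0, 37 °C, 20 min, 2-arachidonoyl-[3H]-glycerol. FAAH assay: human recombinant FAAH (2 µg/sample), pH 9.5, 37 °C, 30 min, [14C]-anandamide. Means of three experiments.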

[8] = target: T2, Fatty-acid amide hydrolase 1 (Rattus norvegicus) (UniProt P97612); assay: Inhibition of FAAH in rat brain membranes up to 500 nM preincubated for 20 mins followed by fluorophosphonate-rhodamine addition measured after 30 mins by competitive affinity based proteomic profiling assay; assay type: cell membranes; details: Membrane
T2 sequence (whole entry): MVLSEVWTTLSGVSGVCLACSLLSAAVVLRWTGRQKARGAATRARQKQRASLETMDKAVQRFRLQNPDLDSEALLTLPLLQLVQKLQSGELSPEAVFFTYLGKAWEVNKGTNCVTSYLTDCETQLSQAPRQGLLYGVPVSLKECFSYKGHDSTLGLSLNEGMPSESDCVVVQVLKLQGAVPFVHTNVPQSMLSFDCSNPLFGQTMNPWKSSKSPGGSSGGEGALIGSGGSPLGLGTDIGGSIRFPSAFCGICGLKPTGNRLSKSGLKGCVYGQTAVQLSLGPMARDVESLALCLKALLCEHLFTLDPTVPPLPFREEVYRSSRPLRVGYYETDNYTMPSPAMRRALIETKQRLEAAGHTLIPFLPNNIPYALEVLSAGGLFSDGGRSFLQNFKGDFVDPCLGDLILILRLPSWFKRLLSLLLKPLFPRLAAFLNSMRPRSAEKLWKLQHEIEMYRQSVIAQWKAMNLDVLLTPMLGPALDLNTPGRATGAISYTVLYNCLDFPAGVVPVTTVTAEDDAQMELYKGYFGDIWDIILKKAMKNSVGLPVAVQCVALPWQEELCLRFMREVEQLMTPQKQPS
Method in brief: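 Rat brain membranes (1 mg/mL) preincubated with 1–1000 nM inhibitor or DMSO for 20 min at 37 °C. FP-rhodamine then added and incubated a further 30 min at 37 °C. Samples run on SDS-PAGE and serine hydrolase bands quantified by in-gel fluorescence.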

Mus musculus [9] = assay: Reduction of IBA1 positive cells in white matter anterior fasciculus of experimental autoimmune encephalomyelitis C57BL/6J mouse spinal cord at 3 mg/kg, ip administered post CB1 antagonist/inverse agonist AM251 addition by immunofluorescence assay; assay type: functional, organism-based
Method in brief: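 MOG35-55-immunized female C57BL/6J mice were given 3 mg/kg i.p. daily. AM251 or AM630, each at 1 mg/kg, was given 10 min before each dose. Iba1 immunofluorescence with DAPI was done on spinal cord white matter (anterior fasciculus). Positive cells were counted per optic field. One-way ANOVA with Bonferroni test.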

Mus musculus [10] = assay: Antinociceptive activity in CD-1 mouse assessed as inhibition of formalin-induced early phase pain response at 0.1 to 0.3 mg/kg, ip dosed 10 mins before formalin injection measured every 5 mins for 60 mins in presence of CB2 antagonist/inverse agonist AM630; assay type: functional, organism-based
Method in brief: (§1)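 Male CD-1 mice, n = 6 per group, injected with formalin (1.25% in saline, 30 μL) into the dorsal hind paw. Inhibitor (0.1 or 0.3 mg/kg i.p. in 0.5% DMSO/saline) given 10 min before formalin. Where used, AM251 or AM630 (1 mg/kg i.p.) given 10 min before the inhibitor. Time spent lifting, licking, shaking or flinching the injected paw recorded every 5 min over 60 min.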

Mus musculus [11] = assay: Antinociceptive activity in CD-1 mouse assessed as inhibition of formalin-induced late phase pain response at 0.1 to 0.3 mg/kg, ip dosed 10 mins before formalin injection measured every 5 mins for 60 mins in presence of CB2 antagonist/inverse agonist AM630; assay type: functional, organism-based; method in brief: as §1
Mus musculus [12] = assay: Antinociceptive activity in CD-1 mouse assessed as inhibition of formalin-induced pain response at 0.1 to 0.3 mg/kg, ip dosed 10 mins before formalin injection measured during late phase; assay type: functional, organism-based; method in brief: as §1

SMILES	Activity (Heart [1]) [bpm]	Time (Heart [2]) [ms]	Time (Heart [3]) [ms]	Time (Heart [4]) [ms]	IC50 (Monoglyceride lipase) [nM]	Activity (Mus musculus [5]) [pmol/g]	Activity (Mus musculus [6])	Ratio IC50 [7]	inhibition [8]	Activity (Mus musculus [9])	inhibition (Mus musculus [10])	inhibition (Mus musculus [11])	inhibition (Mus musculus [12])
O=C1[C@H](c2ccc(F)cc2)[C@@H](c2ccc3c(c2)OCO3)N1C1CCN(C(=O)n2cncn2)CC1 (racemic) [listing 1 of 2 here]	255.5	236.93	238.15	13.75	0.25	11							
O=C1[C@H](c2ccc(F)cc2)[C@@H](c2ccc3c(c2)OCO3)N1C1CCN(C(=O)n2cncn2)CC1 (racemic) [listing 2 of 2 here]							Active	389	inactive	inactive	inactive	inactive	Active
